A selection: hits, their analogues and other compounds. The true share with any hit is near 3.8%.
KCNQ1 inh = human KCNQ1 channel inhibition; AID 2642; CHO-K1 KCNQ1, FluxOR thallium flux fluorescence; active compounds read high; B-score at 10 µM; 310,000 compounds, 1.3% hits;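 active means compounds whose thallium flux B-score, printed positive for inhibition, exceeds three library SD while starting fluorescence stays within three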;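 further: channel opened by potassium depolarization with thallium stimulus after 20 min compound exposure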
KCNQ1 pot = human KCNQ1 channel potentiation or activation | P51787 | CHO-K1 KCNQ1, thallium flux FluxOR fluorescence; active compounds read high | B-score at 10 µM | 310,000 compounds, 0.35% hits | AID 2648;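 active means fluorescence ratio B-score, a plate-corrected score, at least three library SD, with initial intensity B-score within 5 SD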
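System: Stable KCNQ1 CHO-K1 line | Incubation: 90 min dye loading and 20 min compound exposure, both at room temperature | Measure: Ratio B score | Medium: Assay buffer for compound exposure, DMSO matched across wells | Compound dosing: Single-concentration screen | Probe or stimulus: K+/Tl+ depolarizing stimulus | Measured by: Kinetic FluxOR fluorescence, 10 s baseline plus 110 s post-stimulus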
KCNK3 inh = human KCNK3 channel inhibition, primary screen. O14649. CHO-KCNK3 thallium flux, FluxOR fluorescence; active compounds read low. B-score at 10 µM. 340,000 compounds, 0.84% hits. AID 602410;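 active means B-score under library mean minus 4 SD, starting fluorescence ratio at most library mean plus 5 SD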;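 further: more negative B-score means stronger inhibition of thallium flux through KCNK3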
Target sequence (O14649 whole entry, looked up): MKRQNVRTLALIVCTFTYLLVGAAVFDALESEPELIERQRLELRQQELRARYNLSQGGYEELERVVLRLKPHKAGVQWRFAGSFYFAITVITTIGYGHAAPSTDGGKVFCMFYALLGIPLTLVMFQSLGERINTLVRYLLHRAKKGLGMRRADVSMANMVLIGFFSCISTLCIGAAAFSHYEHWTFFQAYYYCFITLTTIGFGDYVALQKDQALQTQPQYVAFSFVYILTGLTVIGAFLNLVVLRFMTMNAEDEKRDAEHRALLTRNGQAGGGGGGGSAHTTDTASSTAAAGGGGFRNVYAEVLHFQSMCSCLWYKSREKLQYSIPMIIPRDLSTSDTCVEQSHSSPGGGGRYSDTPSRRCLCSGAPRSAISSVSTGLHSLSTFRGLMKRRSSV
hERG protect = shields human hERG channel from block by proarrhythmic agents. Q12809. CHO-hERG, FluxOR thallium flux, dofetilide IC70 present. activation (rescue from dofetilide block), less the hit threshold, % at 10 µM. 310,000 compounds, 0.51% hits;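 active means activation above the mean of controls blocked by dofetilide plus 5 SD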;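 further: thallium influx through hERG after potassium depolarization seen as dye fluorescence rise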
KCNK9 block = inhibitors of human KCNK9 two-pore domain potassium channel. HEK293 KCNK9, FluxOR thallium flux fluorescence; active compounds read low. 310,000 compounds, 1.2% hits. AID 488922. Q9NPC2. B-score at 10 µM;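 active means ratio B-score over 3 SD below the library mean, with starting fluorescence within 5 SD of its mean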;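 further: negative B-score means less thallium flux so channel inhibition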
Kir21 block = blocks the mouse Kir2.1 inward-rectifier potassium channel; HEK293-Kir2.1, FluxOR thallium flux fluorescence; active compounds read low; 310,000 compounds, 0.85% hits; B-score at 10 µM; P35561;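 active means fluorescence ratio B-score at or below minus 3 SD of library scores, with starting-brightness B-score within 2 SD, cut at about -4.2 in these data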;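 further: channel flux triggered by added potassium and thallium sulfate stimulus; B-score of peak minus minimum fluorescence over baseline after thallium stimulus; more negative B-score means stronger Kir2.1 block with less thallium influx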
KCNK9 block conf = human KCNK9 inhibitor confirmation; 4,900 compounds, 43% hits; inhibition, % at 10 µM; HEK293 KCNK9 cells, FluxOR thallium flux fluorescence; shares compounds with KCNK9 block;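 active means thallium signal inhibited by more than 5 SD of the compound-free buffer control wells, on both duplicate plates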;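 further: 0% = assay buffer control wells without compound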
Kir21 sel = selectivity of KCNK9 modulators against mouse Kir2.1; Kir2.1 cells, FluxOR thallium flux fluorescence; 4,900 compounds, 4% hits; inhibition, % at 10 µM; shares compounds with KCNK9 block;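 active means thallium signal drop more than 5 SD beyond the mean of the no-compound control wells, seen in both duplicate plates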;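 further: signal is fluorescence rise after thallium addition divided by baseline fluorescence; plate controls were assay buffer only for no effect and full block by chlorpromazine control for full effect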
KCNK9 uninduced = second check of KCNK9 modulator effects in non-induced HEK293 cells; shares compounds with KCNK9 block; FluxOR thallium flux; inhibition, % at 10 µM; 4,900 compounds, 40% hits;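 active means thallium signal drop beyond 5 SD of the untreated control mean, on both duplicate plates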;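 further: plate controls were buffer only IC0 wells for no effect and SID17386958 at its maximal inhibitory level for full effect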
* marks the source's active call; other numbers are inactive results; i = inactive; / = not tested or not shown.

SMILES	KCNQ1 inh	KCNQ1 pot	KCNK3 inh	hERG protect	KCNK9 block	Kir21 block	KCNK9 block conf	Kir21 sel	KCNK9 uninduced
Cc1ccc(S(=O)(=O)N2CCN(C(=O)CC(C)n3nc(C)c(Cl)c3C)CC2)cc1 (centres undefined)	i	i	i	-4	i	-0.36	/	/	/
Cc1nn(Cc2ccccc2)c(=O)n1N(C)c1ncc(C(F)(F)F)cc1Cl	i	i	i	-4	i	-0.16	i	i	i
O=C(Nc1c(Cl)cccc1Cl)c1ccc(-c2ccccc2)cc1	i	i	i	-1	-8.5*	-1.3	34%*	i	i
Cn1ncc(Cl)c1C(=O)Nc1cccc(Cl)c1	i	i	i	-5	i	-0.19	/	/	/
Cc1ccc(NC(=O)c2oc3ccccc3c2NC(=O)C2CCCO2)cc1C (centres undefined)	i	i	i	-20	i	0.77	i	i	i
CCn1nc(C(=O)Nc2cccc(C(F)(F)F)c2)c(Cl)c1Cl	i	i	i	-7	-8.9*	-0.13	46%*	i	28%*
O=C(NCc1ccccc1)C1=C[C@H](c2ccc(Br)cc2)C[C@H](OCc2ccc(CO)cc2)O1	i	i	i	-11	i	0.01	i	i	i
CC(C)(C)OC(=O)C[C@H]1C/C=C\C[C@@H](CC(=O)NCCO)C(=O)NCCOC1=O	/	/	i	/	/	/	/	/	/
CCCCNC(=O)N1CCOCCOCCN(C(=O)NCCCC)CCOCCOCC1	i	i	i	-12	i	-0.36	/	/	/
CN(Cc1cnn(-c2ccc(F)cc2)c1)Cc1nc(Cc2ccccc2)no1	i	i	i	-14	i	0.04	i	i	i
CCCCCCc1cc2cc(C(=O)NC)c(=N)oc2cc1O	i	i	i	-24	i	-13	/	/	/
COc1ccccc1/C=C/C=C(\C#N)C(=O)NC(C)c1ccccc1 (centres undefined)	i	i	i	-9	i	-0.07	i	i	i
CCOC(=O)C1=C(CC)Nc2ccccc2N/C1=N\S(=O)(=O)c1ccc2ccccc2c1	i	i	i	-17	i	0.1	i	i	i
Cc1ccc(CSCCNC(=O)CSCc2ccc([N+](=O)[O-])cc2)cc1	i	i	i	-6	i	-0.92	i	i	i
CCCCn1c(NS(=O)(=O)c2ccc(C)cc2)c(S(=O)(=O)c2ccccc2)c2nc3ccccc3nc21	i	9*	i	-9	i	-1.7	i	i	i
O=C1CC(N2CCC(Cc3ccccc3)CC2)C(=O)N1CCc1ccccc1 (centres undefined)	i	i	i	-1	i	1.8	i	i	i
N#C/C(N=Nc1ccccc1O)=N\Nc1ccccc1O	6*	i	i	-37	-8.7*	-1.7	30%*	30%*	i
COC(=O)c1ccc(C2C(C#N)=C(N)Oc3cc(N)ccc32)cc1 (centres undefined)	i	i	i	-3	i	-0.28	/	/	/
COC(=O)c1sc(-c2ccccc2)cc1NC(=O)C1CC1	i	i	i	-2	i	-0.13	/	/	/
N=c1c2c(ncn1CCCO)Oc1c(ccc3ccccc13)C2c1ccccc1 (centres undefined)	i	i	i	-18	i	-3.7	/	/	/
Cc1ccccc1-c1nnc(SCC(=O)NC2CCCCC2)o1	i	i	i	-4	i	0.09	/	/	/
C=C(C)C1CC=C(CN2CCN(Cc3ccccc3)CC2)CC1 (centres undefined)	i	i	i	-5	i	-1.9	i	i	i
Cc1nc(NC(=O)c2ccccc2)sc1C1(C)CC(c2ccccc2F)=NO1 (centres undefined)	i	i	i	-9	i	0.78	/	/	/
